Sampled rows, rich in hits. Any-hit rate of the full collection: about 2.4%.
STAT3 blocker: IL-6 driven STAT3 reporter inhibitors, primary screen, U3A cells, luciferase, luminescence, MLSCN library. IL-6 STAT3-luciferase reporter; host cell line lacks STAT1. inhibition, % at 5.5 µM. 190,000 compounds, 0.89% hits. AID 862, 2007;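 active = inhibition above the mean inhibition across all screened compounds plus 3 SD, cut at about 44% in these data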;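 note: 0% = DMSO only wells and 100% = 100 µM nifuroxazide control wells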
b-catenin transl: modulators of beta-catenin nuclear translocation, primary screen, imaging, HeLa cells, immunofluorescence, high-content; AID 1665, 2009; 190,000 compounds, 0.3% hits; nuclear translocation activity, % at 5 µM;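 active = nuclear translocation activity above 50% at 5 µM, with a well cell count of 50 or more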;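 note: per-cell ratio of nuclear to cytoplasmic median beta-catenin stain intensity; plate controls were DMSO negative control for no effect and GSK-3 inhibitor IX positive control for full effect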
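System: HeLa cells, endogenous beta-catenin; compound dosing: 5 µM primary single dose, 0.1% DMSO, 0.02–20 µM confirmation series; incubation: 24 h compound exposure at 37°C, 5% CO2; signal: beta-catenin immunofluorescence imaging with DAPI; evaluation: % activation, nuclear-to-cytoplasmic median beta-catenin signal ratio per cell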
STAT1 blocker: STAT1 signaling inhibitors, primary screen, cell-based, HTS, luciferase reporter; AID 920, 2007; inhibition, % at 5.5 µM; 200,000 compounds, 0.35% hits; NIH 3T3 STAT1-luciferase reporter, IFN-gamma, luminescence;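 active = inhibition above a set limit, the mean inhibition across all tested compounds plus 3 SD, cut at about 34% in these data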;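 note: 0% = IFN-gamma with DMSO and 100% = IFN-gamma with 300 µM nifuroxazide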
MT stabilizer: microtubule stabilizers in HeLa cells, primary screen, imaging, high-content imaging; HeLa tubulin immunostaining HCS, 24 h; share of cells brighter than vehicle mean+2SD; % tubulin-high responders, % at 10 µM; 200,000 compounds, 0.83% hits; AID 2205, 2009;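 active = plate Z-score above 3 for both tubulin-high and condensed-nucleus cell shares, with cell loss under 80%, at 10 µM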;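 note: anti alpha tubulin signal scored within the nucleus-defined area of each cell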
STAT3 activator: IL-6 driven STAT3 reporter potentiators, primary screen, U3A cells, luciferase, luminescence, MLSCN library | IL-6 STAT3-luciferase reporter; 100% = signal with IL-6 EC80 alone | activation (% of control), % at 5.6 µM | 190,000 compounds, 0.91% hits;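 active = activation above the screen-wide mean of compound activation plus 3 SD, cut at about 130% in these data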;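 note: 0% = background luminescence of wells with medium and substrate only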
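Detection: reporter luminescence signal / Assay system: STAT1-lacking human U3A cells, STAT3 luciferase reporter / Incubation: compound pre-incubation 1 h before IL-6, then 6 h stimulation at 37 °C / Control set: IL-6-only high control / Read-out: % activation relative to IL-6 control / Probe or stimulus: Interleukin-6, 33 ng/mL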
An asterisk follows results filed as active; ? = inconclusive; . = not tested or not shown.

SMILES | STAT3 blocker | b-catenin transl | STAT1 blocker | MT stabilizer | STAT3 activator
Nc1ccc2nc(-c3ccc(N)c(Cl)c3)[nH]c2c1 | 35 | . | -49 | 5 | 72
Cc1ccc(NC2=CC(=O)CC(c3ccc(Cl)cc3)C2)cc1 (stereo unspecified) | 6 | 0 | 2 | 4 | 100
COc1ccc(C(=O)Nc2ccccc2C(=O)N/N=C/c2cccc3ccccc23)cc1 | 80* | 0 | 39* | 16 | 32
C/C=C/c1ccc(OCc2cc(=O)n3cc(C)ccc3n2)c(OC)c1 | . | -2 | . | . | .
Cc1cccn2cc(CCNS(=O)(=O)c3cccc([N+](=O)[O-])c3)nc12 | . | -1 | . | . | .
COc1cc(CNc2ccc(N3CCCC3)cc2)cc(Cl)c1OC | -15 | 3 | 6 | 16* | 117
CCOC(=O)N1CCC(NC(=O)c2cc3c(-c4cccc(OC)c4)nn(C)c3s2)CC1 | 12 | 0 | -9 | 7.7* | 95
Cc1ccc(/C=N/NC(=O)CCCOc2ccc(Cl)cc2Cl)cc1 | -4 | 115* | -1 | 15 | 106
CCCn1c(SCC(=O)c2[nH]c(C)c(C(C)=O)c2C)n[nH]c1=O | . | 2 | . | . | .
C/C(=N\NC(=O)Cn1nc(C)c([N+](=O)[O-])c1C)c1ccco1 | . | 0 | . | . | .
CCOc1ccc(NC(=O)c2ccccc2OC)cc1 | -34 | -6 | -23 | 3 | 133*
COc1ccccc1S(=O)(=O)Nc1ccc2cn[nH]c2c1 | -26 | 0 | 2 | 2 | 126
COc1ccc(S(=O)(=O)Nc2cc3c4c(oc3c3ccccc23)CC(C)(C)CC4=O)cc1 | -5 | 1 | 2 | 20* | 108
CS(=O)(=O)c1nc(-c2cccs2)cc(C(F)(F)F)n1 | 13 | -2 | 50* | 1 | 90
O=C(NNC(=O)c1c(F)cccc1F)c1ccccc1-n1cccc1 | 2 | -3 | -2 | 4 | 104
COc1cc2c(cc1OC)C(c1cccs1)N(C(=O)C(C)C)CC2 (stereo unspecified) | 4 | -1 | -1 | 6 | 99
CCOC(=O)CCCCC(=O)c1[nH]c(=O)[nH]c1CSc1nnc2c3cc(Br)ccc3n(C)c2n1 | -36 | 2 | -7 | 4 | 134*
CN(C)C(=S)N=Nc1[nH]c2ccccc2c1O | -57 | -4 | -88 | 7 | 152*
CC(C)(C)NC(=O)NC(=O)COC(=O)c1cccc(OC(F)F)c1 | 1 | -1 | -12 | 2 | 104
CCOC(=O)C1CCCN(C(=O)CNS(=O)(=O)c2ccc(Br)s2)C1 (stereo unspecified) | 2 | -1 | 2 | 2 | 98
Cc1ccc(C(=O)CSc2nnc3c4ccccc4nc(C(C)(C)C)n23)cc1 | 5 | 0 | 12 | 26* | 96
COc1ccc(C(=O)c2ccccc2)cc1 | 0 | ? | -10 | 1 | 105
NC1=NC(c2ccccc2)=NC1(NC(=O)c1ccccc1)C(Cl)Cl (stereo unspecified) | . | 1 | . | . | .
Cc1cc(C(=O)C(=O)O)c(C)n1-c1ccc(Cl)c(Cl)c1 | -2 | 1 | 2 | 2 | 110
COc1ccc(C2C=C(c3ccc(C)cc3)Nc3ncnn32)cc1 (stereo unspecified) | 8 | -4 | -16 | 5 | 95
SMILES | STAT3 blocker | b-catenin transl | STAT1 blocker | MT stabilizer | STAT3 activator
C=C(C)COc1ccc(-c2[nH]ncc2Oc2ccccc2OC)c(O)c1 | 6 | 5 | 6 | 4 | 99
O=C(/C=C\Nc1ccc2c(c1)OCO2)c1cccs1 | 90* | 4 | 65* | 4 | 27
O=C(CSc1nnc(-c2ccncc2)o1)NC1C2CC3CC(C2)CC1C3 (stereo unspecified) | 1 | 3 | -18 | 4 | 100
COC(=O)c1[nH]c2c(c1C)C(=O)CC(c1cccs1)C2 (stereo unspecified) | -6 | 39 | -6 | 16* | 107
CCOC(=O)COc1cccc2c(=O)n(CC(=O)NCc3ccc(F)cc3)ccc12 | . | 74* | . | . | .
CC(=O)N1CC=C2C(C#N)=C(N)C(C#N)(C#N)C(CCc3ccccc3)C2C1 (stereo unspecified) | -24 | 5 | -1 | 3 | 127
N#CC(C#N)=C1C=CC=CN1/C(=C\c1ccccc1)C(=O)c1cccs1 | -11 | -1 | -3 | 4 | 109
COc1ccc(OC)c(NC(=O)c2cnc(Nc3ccccc3OC)c3ccccc23)c1 | -4 | -2 | 5 | 19* | 101
COc1ccc(NC(=O)c2nc[nH]c2C(=O)Nc2ccccc2C)cc1 | 20 | 80* | 7 | 54* | 87
CCOc1ccc(C(=O)Nc2cc(C)ccn2)cc1 | 93* | -1 | 75* | 4 | 24
Cc1ccc2c(c1)C(c1ccccc1)N(C(=O)c1ccc(Br)o1)CC(=O)N2 (stereo unspecified) | -38 | . | 8 | 4 | 135*
CCCc1cc(-c2[nH]ncc2-c2ccc3c(c2)OCCCO3)c(O)cc1OC | 3 | 3 | 1 | 47* | 98
CNc1ccc(Br)cc(C(=O)/C=C/c2cccc(OC)c2)c1=O | -17 | 38 | 1 | 13* | 117
CCCC/C(C)=N/NC(=O)c1cn(-c2ccccc2)nc1-c1ccccc1 | -4 | 0 | -4 | 4 | 102
CCc1ccc(/C=N/NC(=O)c2cc(-c3ccncc3)nc3ccccc23)s1 | -28 | 66* | -13 | 9 | 124
N#Cc1c(NC(=O)CSc2nc(N)cc(=O)[nH]2)sc2c1CCCCCC2 | 43 | 0 | 6 | 2 | 65
O=C1c2ccccc2NC(c2ccc(O)cc2)N1Cc1ccco1 (stereo unspecified) | -10 | -1 | 2 | 2 | 105
Cn1c(=O)c(/C=C/c2ccccc2)nc2ccccc21 | -52 | -1 | -38 | 2 | 146*
Cc1cc(C)cc(Nc2nc(-c3ccc(S(=O)(=O)N4CCCC4)cc3)cs2)c1 | -3 | 0 | -15 | 19* | 100
COc1cc(CC(=O)OCC(=O)c2ccc3c(c2)OCCO3)cc(OC)c1OC | 2 | 158* | 3 | 17* | 100
NC(=O)CN(c1ccc([N+](=O)[O-])cc1)S(=O)(=O)c1ccccc1 | 10 | 1 | 5 | 2 | 99
N#C/C(=C(/O)CCl)c1nc2ccccc2[nH]1 | -41 | 1 | 18 | 4 | 134*
COc1ccc(S(=O)(=O)N2CCC3(CC2)OCCO3)cc1 | 11 | -3 | 6 | 2 | 100
O=C(Oc1ccc(Br)cc1C(=O)/C=C/c1ccccc1F)c1ccco1 | -39 | . | -1 | 2 | 140*
CCOc1ccc(NC(=O)c2ccccn2)cc1 | 98* | . | 59* | 6 | 16
SMILES | STAT3 blocker | b-catenin transl | STAT1 blocker | MT stabilizer | STAT3 activator
COc1cccc(Sc2ccccc2/C=N/NC(N)=O)c1 | -2 | 45 | 2 | 15* | 102
Cc1ccc(NC(=O)CSc2nc(-c3ccco3)cc(C(F)(F)F)n2)cc1C | 5 | 28 | 5 | 49* | 97
CN(C)C(=O)c1nnsc1Sc1ccc(Cl)cc1 | 2 | 4 | -18 | 3 | 101
Cc1cnc(NC(=O)c2ccc(OCC3CCCO3)cc2)s1 (stereo unspecified) | 78* | 2 | 51* | 3 | 38
COc1cccc(C2=CC(c3ccccc3)n3nnnc3N2)c1 (stereo unspecified) | 11 | . | -7 | 32* | 93
CCOC(=O)/C=c1\s/c(=C\c2c(OC)ccc3ccccc23)c(=O)n1CC(=O)NCC1CCCO1 (stereo unspecified) | 12 | 190* | -6 | 14 | 94

Compound activity as filed in PubChem.
